ChEMBL document CHEMBL1154352, “Toll-like receptor 7 selective synthetic oligoribonucleotide agonists: synthesis and structure-activity relationship studies” (J Med Chem, 2009)
The source made the active and inactive calls. No cut-off for these calls is given here.

Experiments:
[1] = Metabolic stability in human serum assessed as full length product remaining after 10 mins by HPLC; format: ADME, cell-free; settings: read-out: Stability
Outline: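 About 0.5 A260 units compound in 1% human serum in PBS, 37 °C; aliquot taken at 10 min, analysed by anion-exchange HPLC for percent intact full-length product.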

[2] = biological target: T1, Toll-like receptor 8 (Homo sapiens) (UniProt Q9NR97); assay: Activation of human TLR8 expressed in HEK293XL assessed as fold induction of NF-kappaB activity at 50 ug/ml after 18 hrs by reporter gene assay relative to control
T1 sequence (whole entry): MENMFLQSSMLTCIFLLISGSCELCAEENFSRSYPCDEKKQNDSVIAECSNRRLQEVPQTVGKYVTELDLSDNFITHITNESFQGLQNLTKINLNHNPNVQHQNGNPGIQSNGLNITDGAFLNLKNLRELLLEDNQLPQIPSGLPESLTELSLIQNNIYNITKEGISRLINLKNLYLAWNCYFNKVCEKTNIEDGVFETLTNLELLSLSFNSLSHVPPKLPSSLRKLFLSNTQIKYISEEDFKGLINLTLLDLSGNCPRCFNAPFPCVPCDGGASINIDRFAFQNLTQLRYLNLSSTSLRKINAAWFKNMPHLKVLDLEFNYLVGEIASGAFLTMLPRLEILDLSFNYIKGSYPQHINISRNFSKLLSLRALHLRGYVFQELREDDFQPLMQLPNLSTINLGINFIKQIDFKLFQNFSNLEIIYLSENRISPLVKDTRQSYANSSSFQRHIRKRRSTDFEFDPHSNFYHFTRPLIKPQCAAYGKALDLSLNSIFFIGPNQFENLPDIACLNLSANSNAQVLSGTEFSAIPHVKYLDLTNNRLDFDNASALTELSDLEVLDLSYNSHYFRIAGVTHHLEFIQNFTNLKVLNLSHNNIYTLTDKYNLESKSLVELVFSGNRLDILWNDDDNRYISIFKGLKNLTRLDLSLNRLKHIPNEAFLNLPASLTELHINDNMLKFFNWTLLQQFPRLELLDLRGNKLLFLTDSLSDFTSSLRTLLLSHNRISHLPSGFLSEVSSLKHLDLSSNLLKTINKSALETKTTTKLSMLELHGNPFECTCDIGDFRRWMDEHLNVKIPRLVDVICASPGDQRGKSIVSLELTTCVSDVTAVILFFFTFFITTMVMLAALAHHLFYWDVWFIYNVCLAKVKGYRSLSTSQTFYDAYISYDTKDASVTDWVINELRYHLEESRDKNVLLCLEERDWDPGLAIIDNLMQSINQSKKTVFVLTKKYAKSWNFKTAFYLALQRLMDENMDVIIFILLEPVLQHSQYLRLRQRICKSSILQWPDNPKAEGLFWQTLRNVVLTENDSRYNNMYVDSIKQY
Outline: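 HEK293 cells stably expressing human TLR7 or TLR8, transiently transfected with SEAP reporter plasmid; medium replaced, SIMRA compounds added, 18 h incubation. Supernatant SEAP measured by QuantiBlue; expressed as fold increase in NF-κB activity over PBS control. Tabulated data at 50 μg/mL, representative of three independent experiments.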

[3] = biological target: T2, Toll-like receptor 9 (Mus musculus) (UniProt Q9EQU3); assay: Activation of mouse TLR9 expressed in HEK293 assessed as induction of NF-kappaB activity reporter gene assay; format: cell-based
T2 sequence (whole entry): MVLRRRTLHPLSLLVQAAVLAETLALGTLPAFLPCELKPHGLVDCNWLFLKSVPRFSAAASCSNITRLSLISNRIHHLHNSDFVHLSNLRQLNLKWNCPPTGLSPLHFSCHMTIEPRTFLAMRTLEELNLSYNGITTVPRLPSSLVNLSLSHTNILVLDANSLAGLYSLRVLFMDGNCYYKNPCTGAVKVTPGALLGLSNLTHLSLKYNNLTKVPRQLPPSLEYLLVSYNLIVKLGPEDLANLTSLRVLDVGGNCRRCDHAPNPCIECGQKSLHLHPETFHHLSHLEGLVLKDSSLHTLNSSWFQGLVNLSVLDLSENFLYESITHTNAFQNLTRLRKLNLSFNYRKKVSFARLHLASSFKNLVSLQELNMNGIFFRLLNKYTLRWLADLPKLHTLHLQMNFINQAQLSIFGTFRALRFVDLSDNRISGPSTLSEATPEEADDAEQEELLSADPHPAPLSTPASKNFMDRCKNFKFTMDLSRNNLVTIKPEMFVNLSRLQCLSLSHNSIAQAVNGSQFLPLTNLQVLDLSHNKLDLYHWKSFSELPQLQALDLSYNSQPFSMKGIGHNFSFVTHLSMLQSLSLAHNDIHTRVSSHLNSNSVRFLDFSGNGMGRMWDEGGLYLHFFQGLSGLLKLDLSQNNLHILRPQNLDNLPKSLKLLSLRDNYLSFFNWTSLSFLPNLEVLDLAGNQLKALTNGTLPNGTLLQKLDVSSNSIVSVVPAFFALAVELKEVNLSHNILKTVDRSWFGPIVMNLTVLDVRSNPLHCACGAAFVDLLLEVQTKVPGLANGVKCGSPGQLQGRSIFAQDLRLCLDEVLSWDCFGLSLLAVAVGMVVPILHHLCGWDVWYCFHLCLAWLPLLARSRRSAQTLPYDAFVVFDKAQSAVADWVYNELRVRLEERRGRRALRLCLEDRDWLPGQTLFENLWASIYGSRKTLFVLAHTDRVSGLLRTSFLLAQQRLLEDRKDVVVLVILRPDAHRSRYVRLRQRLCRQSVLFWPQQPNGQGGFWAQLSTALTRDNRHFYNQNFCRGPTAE

[4] = biological target: Toll-like receptor 3 (Homo sapiens) (UniProt O15455); assay: Activation of human TLR3 expressed in HEK293 assessed as induction of NF-kappaB activity reporter gene assay; format: cell-based
Splenocyte [5] = assay: Immunomodulatory activity in C57BL/6 mouse splenocytes bearing TLR7 receptor assessed as IL6 release at 100 ug/ml after 24 hrs by ELISA; format: functional, cell-based
Outline: (§1)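 C57BL/6 splenocytes in RPMI 1640 with 10% FBS, penicillin/streptomycin, 2 mM L-glutamine, plated at 5 × 10^6 cells/mL; compounds in PBS added, 37 °C for 24 h. Supernatant IL-12 and IL-6 by ELISA; representative of three independent experiments.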

Splenocyte [6] = assay: Immunomodulatory activity in C57BL/6 mouse splenocytes bearing TLR7 receptor assessed as IL12 release at 100 ug/ml after 24 hrs by ELISA; format: functional, cell-based; outline: as §1

Sequence of Toll-like receptor 3 (Homo sapiens) (O15455 whole entry): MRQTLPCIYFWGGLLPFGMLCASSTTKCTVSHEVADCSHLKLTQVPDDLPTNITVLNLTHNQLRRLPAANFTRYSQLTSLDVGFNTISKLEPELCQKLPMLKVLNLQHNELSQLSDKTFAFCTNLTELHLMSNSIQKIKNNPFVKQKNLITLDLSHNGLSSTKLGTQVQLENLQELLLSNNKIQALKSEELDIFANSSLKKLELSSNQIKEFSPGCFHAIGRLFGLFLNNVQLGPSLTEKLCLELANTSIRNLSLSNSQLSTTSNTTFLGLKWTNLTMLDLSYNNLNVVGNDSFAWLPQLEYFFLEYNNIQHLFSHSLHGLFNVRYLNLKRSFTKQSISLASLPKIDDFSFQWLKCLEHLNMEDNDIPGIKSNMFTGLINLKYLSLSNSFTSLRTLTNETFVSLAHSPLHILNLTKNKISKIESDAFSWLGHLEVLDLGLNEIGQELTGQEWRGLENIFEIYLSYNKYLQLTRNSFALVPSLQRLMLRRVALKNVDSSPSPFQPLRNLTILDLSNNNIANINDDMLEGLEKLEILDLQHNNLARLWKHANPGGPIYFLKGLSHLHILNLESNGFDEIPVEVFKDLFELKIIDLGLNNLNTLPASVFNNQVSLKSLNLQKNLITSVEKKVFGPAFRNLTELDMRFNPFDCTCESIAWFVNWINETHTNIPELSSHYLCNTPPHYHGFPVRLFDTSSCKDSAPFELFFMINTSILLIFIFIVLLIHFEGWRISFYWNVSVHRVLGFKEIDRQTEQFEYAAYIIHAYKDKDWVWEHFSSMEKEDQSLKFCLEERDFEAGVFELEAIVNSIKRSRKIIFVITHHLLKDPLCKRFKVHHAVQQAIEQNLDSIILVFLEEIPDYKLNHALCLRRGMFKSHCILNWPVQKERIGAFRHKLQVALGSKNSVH

Row | remaining at 10 min [1] | fold change (FC) [2] | Activity [3] | Activity [4] | Activity (Splenocyte [5]) | Activity (Splenocyte [6]) | Structure (SMILES)
1 | 72% | 1.8 | inactive | inactive | Active | Active | Nc1ccn([C@@H]2O[C@H](COP(=O)(S)O[C@H]3[C@@H](O)[C@H](n4ccc(N)nc4=O)O[C@@H]3COP(=O)(S)O[C@H]3[C@@H](O)[C@H](n4cnc5c(N)ncnc54)O[C@@H]3COP(=O)(S)O[C@H]3[C@@H](O)[C@H](n4ccc5c(=O)[nH]c(N)nc54)O[C@@H]3COP(=O)(S)O[C@H]3[C@@H](O)[C@H](n4ccc(=O)[nH]c4=O)O[C@@H]3COP(=O)(S)O[C@H]3[C@@H](O)[C@H](n4ccc(=O)[nH]c4=O)O[C@@H]3COP(=O)(S)O[C@H]3[C@@H](O)[C@H](n4ccc(N)nc4=O)O[C@@H]3COP(=O)(S)O[C@H]3[C@@H](O)[C@H](n4cnc5c(N)ncnc54)O[C@@H]3CO)[C@@H](OP(=O)(S)OC[C@H]3O[C@@H](n4ccc(=O)[nH]c4=O)[C@H](O)[C@@H]3OP(=O)(S)OC[C@H]3O[C@@H](n4ccc(=O)[nH]c4=O)[C@H](O)[C@@H]3OP(=O)(S)OC[C@H]3O[C@@H](n4ccc(=O)[nH]c4=O)[C@H](O)[C@@H]3OP(=O)(S)OCC(O)COP(=O)(S)O[C@H]3[C@@H](O)[C@H](n4ccc(=O)[nH]c4=O)O[C@@H]3COP(=O)(S)O[C@H]3[C@@H](O)[C@H](n4ccc(=O)[nH]c4=O)O[C@@H]3COP(=O)(S)O[C@H]3[C@@H](O)[C@H](n4ccc(=O)[nH]c4=O)O[C@@H]3COP(=O)(S)O[C@H]3[C@@H](O)[C@H](n4ccc(N)nc4=O)O[C@@H]3COP(=O)(S)O[C@H]3[C@@H](O)[C@H](n4ccc(N)nc4=O)O[C@@H]3COP(=O)(S)O[C@H]3[C@@H](O)[C@H](n4cnc5c(N)ncnc54)O[C@@H]3COP(=O)(S)O[C@H]3[C@@H](O)[C@H](n4ccc5c(=O)[nH]c(N)nc54)O[C@@H]3COP(=O)(S)O[C@H]3[C@@H](O)[C@H](n4ccc(=O)[nH]c4=O)O[C@@H]3COP(=O)(S)O[C@H]3[C@@H](O)[C@H](n4ccc(=O)[nH]c4=O)O[C@@H]3COP(=O)(S)O[C@H]3[C@@H](O)[C@H](n4ccc(N)nc4=O)O[C@@H]3COP(=O)(S)O[C@H]3[C@@H](O)[C@H](n4cnc5c(N)ncnc54)O[C@@H]3CO)[C@H]2O)c(=O)n1 (some centres not stated)
2 | 79% | 2.4 | inactive | inactive | Active | Active | Nc1ccn([C@@H]2O[C@H](COP(=O)(S)O[C@H]3[C@@H](O)[C@H](n4cnc5c(N)ncnc54)O[C@@H]3CO)[C@@H](OP(=O)(S)OC[C@H]3O[C@@H](n4ccc(=O)[nH]c4=O)[C@H](O)[C@@H]3OP(=O)(S)OC[C@H]3O[C@@H](n4ccc5c(=O)[nH]c(N)nc54)[C@H](O)[C@@H]3OP(=O)(S)OC[C@H]3O[C@@H](n4cnc5c(N)ncnc54)[C@H](O)[C@@H]3OP(=O)(S)OC[C@H]3O[C@@H](n4ccc5c(=O)[nH]c(N)nc54)[C@H](O)[C@@H]3OP(=O)(S)OC[C@H]3O[C@@H](n4cnc5c(N)ncnc54)[C@H](O)[C@@H]3OP(=O)(S)OC[C@H]3O[C@@H](n4ccc5c(=O)[nH]c(N)nc54)[C@H](O)[C@@H]3OP(=O)(S)OC[C@H]3O[C@@H](n4ccc(N)nc4=O)[C@H](O)[C@@H]3OP(=O)(S)OC[C@H]3O[C@@H](n4ccc(=O)[nH]c4=O)[C@H](O)[C@@H]3OP(=O)(S)OC[C@H]3O[C@@H](n4ccc(=O)[nH]c4=O)[C@H](O)[C@@H]3OP(=O)(S)OCC(O)COP(=O)(S)O[C@H]3[C@@H](O)[C@H](n4ccc(=O)[nH]c4=O)O[C@@H]3COP(=O)(S)O[C@H]3[C@@H](O)[C@H](n4ccc(=O)[nH]c4=O)O[C@@H]3COP(=O)(S)O[C@H]3[C@@H](O)[C@H](n4ccc(N)nc4=O)O[C@@H]3COP(=O)(S)O[C@H]3[C@@H](O)[C@H](n4ccc5c(=O)[nH]c(N)nc54)O[C@@H]3COP(=O)(S)O[C@H]3[C@@H](O)[C@H](n4cnc5c(N)ncnc54)O[C@@H]3COP(=O)(S)O[C@H]3[C@@H](O)[C@H](n4ccc5c(=O)[nH]c(N)nc54)O[C@@H]3COP(=O)(S)O[C@H]3[C@@H](O)[C@H](n4cnc5c(N)nc(N)nc54)O[C@@H]3COP(=O)(S)O[C@H]3[C@@H](O)[C@H](n4ccc5c(=O)[nH]c(N)nc54)O[C@@H]3COP(=O)(S)O[C@H]3[C@@H](O)[C@H](n4ccc(=O)[nH]c4=O)O[C@@H]3COP(=O)(S)O[C@H]3[C@@H](O)[C@H](n4ccc(N)nc4=O)O[C@@H]3COP(=O)(S)O[C@H]3[C@@H](O)[C@H](n4cnc5c(N)ncnc54)O[C@@H]3CO)[C@H]2O)c(=O)n1 (some centres not stated)
